Shown are actives, neighbours in structure and some others; about 0.64% of the full set was active somewhere.
TNAP inh no acc: human TNAP enzyme inhibitors, primary screen, biochemical, luminescent, no phosphate acceptor, uHTS; Alkaline phosphatase, tissue-nonspecific isozyme (Homo sapiens), P05186; purified TNAP, CDP-star luminescence, 30 min; inhibition, % at 20 µM; hit rate 0.26% among 200,000;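 active = tissue-nonspecific alkaline phosphatase inhibition above about 50% at 20 µM in the single-dose screen, limit read from the data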;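 also: 0% = DMSO negative control and 100% = EDTA positive control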
TNAP act hi DEA: TNAP activators at high phosphate acceptor level, primary screen, biochemical, luminescence, uHTS | purified TNAP, CDP-star luminescence, 1 M DEA, 30 min; active compounds read high; 0 = EDTA background, 1 = DMSO-only activity | activation factor at 20 µM | 200,000 tested, under 10 active | AID 1136, 2008;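 active = activation factor at least 2 at 20 µM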
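Assay system: human TNAP; Input: enzyme diluted 1/800 final; Reagent: CDP-star luminogenic substrate at 100 µM final; Timing: 30 min, room temperature; Signal: luminescence; Evaluation: TNAP activation factor scaled between EDTA and DMSO control wells.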
PMI act: activators of human PMI, primary screen, biochemical, fluorescence intensity, near-Km mannose 6-phosphate; Mannose-6-phosphate isomerase (Homo sapiens), P34949; purified human PMI, coupled resazurin fluorescence, 20 min; active compounds read high; 1 = vehicle control, 0 substrate-free wells; activation factor at 20 µM; hit rate 0.005% among 190,000; AID 1214, 2008;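 active = activation factor of 2 or more at 20 µM, relative to plate controls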
Target sequence (P34949 whole entry, looked up): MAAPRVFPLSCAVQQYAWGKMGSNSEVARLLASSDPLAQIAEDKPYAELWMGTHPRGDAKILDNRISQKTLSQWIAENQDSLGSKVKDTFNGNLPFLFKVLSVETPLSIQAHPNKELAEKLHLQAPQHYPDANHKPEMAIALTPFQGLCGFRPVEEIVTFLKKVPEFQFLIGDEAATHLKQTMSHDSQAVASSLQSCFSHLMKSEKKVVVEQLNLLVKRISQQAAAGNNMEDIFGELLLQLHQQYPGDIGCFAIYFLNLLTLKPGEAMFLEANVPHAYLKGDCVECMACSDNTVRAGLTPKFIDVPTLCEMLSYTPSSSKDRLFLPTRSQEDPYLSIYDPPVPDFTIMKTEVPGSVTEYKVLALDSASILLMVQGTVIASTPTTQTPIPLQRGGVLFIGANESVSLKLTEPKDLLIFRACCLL
PMI act hi M6P: human PMI activators, high substrate, primary screen, biochemical, fluorescence intensity, near-saturating mannose 6-phosphate. Mannose-6-phosphate isomerase (Homo sapiens), P34949. coupled PMI enzyme assay, resazurin fluorescence, 20 min; active compounds read high; 1 = untreated enzyme, 0 = substrate-free blank. activation factor at 20 µM. hit rate 0.34% among 190,000. AID 1216, 2008;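 active = activation factor of 2 or more at 20 µM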
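Test system: human PMI in coupled enzyme assay; Input: PMI at 15 ng/mL final; Medium: HEPES buffer, pH 7.4; Schedule: 20 min incubation at room temperature; Technique: resorufin fluorescence at Ex 544/Em 590 nm; Compound: 20 µM single dose; Probe or stimulus: Near-saturating mannose-6-phosphate, 1.0 mM.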
TNAP inh hiacc: human TNAP enzyme inhibitors, primary screen, biochemical, luminescent, high phosphate acceptor level, uHTS; Alkaline phosphatase, tissue-nonspecific isozyme (Homo sapiens), P05186; AID 1135, 2008; inhibition, % at 20 µM; purified TNAP, CDP-star luminescence, 1 M DEA; hit rate 0.03% among 200,000;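 active = over 50% inhibition of tissue-nonspecific alkaline phosphatase at 20 µM in the single-dose screen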;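 also: plate controls were DMSO wells for no effect and EDTA-quenched wells as full inhibition for full effect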
The depositor's hits bear a star.

SMILES	TNAP inh no acc	TNAP act hi DEA	PMI act	PMI act hi M6P	TNAP inh hiacc
COc1cccc(/C=N/NC(=O)c2cc(-c3cccn3C)n[nH]2)c1	94*	0.9	0.9	0.9	7
O=P(O)(O)c1ccccc1OCCOCCOc1ccccc1P(=O)(O)O	72*	1	1	1	3
CCOc1ccc(C(=O)OCC(=O)Nc2cc(C)on2)cc1OCC	-5	1	0.9	1	0
COc1ccc(-c2nc(SC(CC(=O)NCCO)c3cccs3)n[nH]2)cc1 (configuration not stated)	71*	1	1.1	1	-4
CC(=O)c1sc2nc(-c3ccc(C)cc3)c3c(c2c1N)CCCC3	-2	1.1	1.4	1.7	-7
Oc1cc2c(cc1O)[C@@H](c1ccccc1)CNCC2	66*	0.9	0.6	0.9	13
COc1cccc(CNC(=O)CCC2CCCN(C(=O)c3ccc(OC)o3)C2)c1 (configuration not stated)	0	1.1	1.1	1.1	-8
COc1cc(C2OCC3C(c4ccc(OC5OC(CO)C(O)C(O)C5O)c(OC)c4)OCC23)ccc1O (configuration not stated)	64*	1	0.7	0.7	1
S=c1[nH]nc(-c2ccco2)n1/N=C/c1ccccn1	-13	1.1	0.8	0.9	-5
COc1cc(/C=C2\SC(c3ccc(C)cc3)=NC2=O)cc(OC)c1OC	-12	0.9	0.9	1	5
O=c1/c(=C/c2ccco2)sc2nc(-c3ccccc3Br)nn12	58*	1.1	1	1.2	-6
CC1=C(C(=O)OCc2ccc(C)cc2)C(c2ccc(O)c([N+](=O)[O-])c2)NC(=O)N1 (configuration not stated)	14	0.9	1.2	1.1	8
CCNC(=O)C12CCC(C)(c3nc4cc(C)c(C)cc4nc31)C2(C)C (configuration not stated)	-11	1.1	1.1	1	-6
c1ccc(-c2nc(-c3ccccn3)no2)cc1	-4	1	1.1	1	0
Cc1nn(-c2ccccc2)c(C)c1/C=N/NC(=O)c1cc(C(C)(C)C)[nH]n1	-10	1	0.9	0.9	-4
CCn1cc(CCC(=O)O)c(C)n1	-6	1	1.9	2.3*	-5
COc1ccc(/C=C2\CC/C(=C\c3ccc(OC)c(OC)c3)C2=O)cc1OC	-14	1	0.7	0.8	-1
NS(=O)(=O)c1ccc(CCNC(=O)CNS(=O)(=O)c2cccc(Br)c2)cc1	76*	0.9	0.9	0.9	12
Cc1cccc2sc(NNC(=O)c3ccc(S(=O)(=O)N4CCCC(C)C4)cc3)nc12 (configuration not stated)	-7	1	1.1	1.2	4
CC(C(=O)Nc1ccc2c(c1)OCCO2)N(C)Cc1c(F)cccc1Cl (configuration not stated)	-12	1	1.1	1.1	-1
CC(=O)Nc1ccc(NC(=O)C2CCCN2/C=C/C(=O)C(F)(F)F)cc1 (configuration not stated)	-11	1	1	1	-3
O=C(CSc1nnc2ccccn12)Nc1ccc2c(c1)OCCO2	-12	1	1.1	1	-3
Cc1ccc(-c2cc(C(=O)N/N=C/c3c(C)nn(-c4ccccc4)c3C)[nH]n2)cc1	83*	1	0.8	0.8	5
O=C1CSC(c2ccccc2F)N1c1ccccc1 (configuration not stated)	-10	1	1	1	0
N#Cc1c2c(c(-c3ccccc3Cl)[nH]c1=S)CCCC2	-3	1.1	1.6	2.4*	-6
SMILES	TNAP inh no acc	TNAP act hi DEA	PMI act	PMI act hi M6P	TNAP inh hiacc
Cc1cc(C(=O)CSc2n[nH]c(-c3ccccc3F)n2)c(C)n1Cc1cccs1	91*	1	0.8	1	2
Oc1ccc(-c2nc3ccc4ccccc4c3c3c2CCC3)cc1O	50*	0.8	0.7	1.1	21
Cn1ccc(=S)c2ccccc21	-7	1	1.6	2.2*	-1
CCOc1ccccc1N1CCN(CC(=O)N(CC(C)C)c2c(N)n(CC(C)C)c(=O)[nH]c2=O)CC1	-8	1	1	1	-2
O=C(O)c1ccccc1-c1ccccc1C(=O)Nc1ccccc1	-8	1	1	1	-1
O=S(=O)(Nc1ccc2c(c1)nc1n2CCN(Cc2ccccc2)C1)c1ccc(F)cc1	-14	1.1	1.6	2.1*	-10
CCCN1CC(O)=C(C#N)C1=O	0	1	1.2	1	-2
Cc1cccc2cc(C#N)c(N3CCN(C)CC3)nc12	-2	1	0.9	0.9	2

Screens deposited in PubChem by Sanford-Burnham Center for Chemical Genomics.
